MrgX1 PAM – allosterically activates human MrgX1 receptor signaling; Q96LB2; MrgX1-HEK293, Fluo-4 calcium flux, FDSS; active compounds read high; B-score at 10 µM; 310,000 compounds, 0.63% hits;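 active = plate-corrected calcium response at least 3 library SD above typical, normal starting fluorescence, not activating the receptor alone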;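 also: compound read alongside a low EC10 to EC30 dose of BAM8-22 agonist; peak minus trough fluorescence over baseline measured at the second addition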
Target sequence (Q96LB2 whole entry, looked up): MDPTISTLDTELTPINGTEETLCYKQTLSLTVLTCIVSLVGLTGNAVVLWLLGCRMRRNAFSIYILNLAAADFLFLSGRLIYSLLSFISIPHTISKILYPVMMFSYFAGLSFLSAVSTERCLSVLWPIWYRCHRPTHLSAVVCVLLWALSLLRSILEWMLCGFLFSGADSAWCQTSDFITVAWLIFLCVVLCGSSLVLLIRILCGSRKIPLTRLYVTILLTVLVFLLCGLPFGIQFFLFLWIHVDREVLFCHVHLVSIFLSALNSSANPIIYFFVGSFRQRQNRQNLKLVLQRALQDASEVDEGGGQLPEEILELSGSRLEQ
RGS4 block – human RGS4 inhibition; HEK293 M3R/RGS4 inducible, Fluo-4 calcium flux; active compounds read high; triggered by carbachol at its EC20; B-score at 10 µM; 310,000 compounds, 0.45% hits; P49798;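 active = B-score, a plate-corrected calcium signal, over three deviations above library mean, with baseline fluorescence within five deviations of library mean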;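 also: RGS4 expression induced by doxycycline in cells with stable M3 receptor; B-score is computed from the integrated fluorescence ratio over baseline after carbachol; higher B-score means a larger calcium signal and so more RGS4 inhibition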
MrgX1 ag – agonists of human MrgX1 receptor; MrgX1-HEK293 cells, Fluo-4 calcium fluorescence, agonist mode; active compounds read high; B-score at 10 µM; 310,000 compounds, 0.44% hits; AID 588627;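 active = calcium response B-score plate-corrected fluorescence ratio at least 3 library SD, with starting fluorescence B-score inside 5 SD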
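Test system: Stable human MrgX1 HEK293 cell line | Schedule: Overnight plating before 1 h dye loading | Read-out basis: Baseline-normalised fluorescence change ratio, B-scored | Detection: Kinetic calcium dye fluorescence, Fluo-4 NW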
MrgX1 antag – blocks BAM8-22 activation of human MrgX1 receptor; 310,000 compounds, 1.3% hits; B-score at 10 µM; MRGX1-HEK293 calcium flux, Fluo-4, BAM8-22 antagonism; active compounds read low; AID 588676; Q96LB2;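 active = calcium-response B-score plate-corrected more than 3 library SD below zero, starting fluorescence within 5 deviations, no agonist response on first addition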;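 also: peak minus trough fluorescence over baseline after final BAM8-22 challenge near maximal dose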
RGS4 pot – RGS4 potentiation or activation. 310,000 compounds, 0.92% hits. B-score at 10 µM. HEK293 M3R/inducible RGS4, carbachol calcium flux Fluo4; active compounds read low;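 active = B-score of the integrated calcium signal more than 4 SD below the library mean, with starting fluorescence not abnormally high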;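 also: negative B-score means reduced calcium response which marks RGS4 activation or potentiation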
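test system = HEK293 cells with stable M3R and inducible RGS4 | schedule = recording 10 s baseline at 1 Hz, 100 s post-agonist | technique = Fluo4-AM (2 µM) calcium-flux fluorescence, kinetic read | measure = Agonist-evoked peak-minus-minimum fluorescence over baseline, integrated ratio, B score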
Hits are given with their value; n = inactive; x = not tested or not shown. Only some compounds are listed: those with a hit (about 3.5% of all), similar ones and a draw of the others.

SMILES	MrgX1 PAM	RGS4 block	MrgX1 ag	MrgX1 antag	RGS4 pot
COc1ccc(S(=O)(=O)N(C)c2nc3ccccc3n3c(CC(C)C)nnc23)cc1	n	n	n	n	n
Cc1ccc(N(CC(=O)NC2CCCCC2)C(=O)CCCC(=O)Nc2ccccn2)cc1	n	n	n	n	n
O=C(Cc1cccs1)N1CCCC(c2nc3c(nnn3Cc3ccc(F)cc3)c(=O)[nH]2)C1 (configuration not stated)	n	n	n	n	n
CCCOc1cccc(-c2cc(C(=O)N/N=C/c3cccnc3)c3ccccc3n2)c1	n	n	n	n	-8.12
O=C(CCSc1ccccc1)N1CCCC1	n	n	n	n	n
CC1C/C(=C/c2ccco2)C(=O)/C(=C/c2ccco2)C1 (configuration not stated)	n	6.56	n	n	n
Nc1ncnc2c1ncn2C1O[C@H](CO)[C@@H](O)[C@@H]1O (some centres not stated)	n	x	n	n	x
Cc1ccc(C(C(=O)NC2CCCCC2)N2CCCC2)cc1 (configuration not stated)	n	n	n	n	n
Cc1[nH]n(-c2ccccc2)c(=O)c1C(C[N+](=O)[O-])c1ccccc1Cl (configuration not stated)	n	n	45.7	n	n
COc1ccc(CNc2ncnc3c2[nH]c2ccccc23)cc1	n	n	n	n	n
C=CCNC(=O)CC(=O)N/N=C/c1cccc(C)c1	n	n	n	-4.6	n
Cc1ccc(C)c2sc(N3CCN(C(=O)c4ccc([N+](=O)[O-])o4)CC3)nc12	n	n	n	-7.5	n
CC1=N/C(=C\c2ccc([N+](=O)[O-])cc2)C(=O)N1c1ccc(F)cc1F	16.9	n	n	n	n
Cc1cc(C)nc(N/N=C/C2=C(N3CCOCC3)C(=C\c3ccc(Cl)cc3)/CC2)n1	n	n	n	n	n
COc1ccc(NC(=O)C/C(C)=N/NC(=O)C(=O)NC2CCCCC2)c(OC)c1	9.2	n	n	n	n
CCCCn1c(N)c(N(CC(C)C)C(=O)c2ccc(N3C(=O)CCC3=O)cc2)c(=O)[nH]c1=O	n	n	n	n	n
COc1ccc(/C=N/NC(=O)c2ccoc2C)cc1CN1CCN(c2ccc(F)cc2)CC1	n	n	n	n	n
Cc1cccc(C(=O)NNC(=O)CCC(=O)Nc2cccc(Cl)c2C)c1	n	n	n	-6.9	n
Cn1c(Cn2c(C(F)(F)F)nc3ccccc32)nc2ccccc21	n	n	n	-4.91	n
CCOc1ccc(CN(C)C(=O)[C@H](C)NC(=O)c2ccco2)cc1OC	n	n	n	n	n
CC(=O)C(C(C)=O)c1cc(NS(=O)(=O)c2ccccc2)ccc1NS(=O)(=O)c1ccccc1	12.9	n	n	n	n
CCN1CCN(C(=O)C2CCN(Cc3nc(-c4cccc(Cl)c4)oc3C)CC2)CC1	n	n	n	n	n
CC1=N/C(=C\c2ccc([N+](=O)[O-])cc2)C(=O)N1c1ccc(Cl)cc1	n	n	n	n	n
COc1cccc(C(=O)C[n+]2ccccc2/C=N/O)c1	n	n	n	n	-7.37
CCOC(=O)NC(=O)/C(C#N)=C/c1ccc(N(C)C)cc1	n	n	54	n	n
SMILES	MrgX1 PAM	RGS4 block	MrgX1 ag	MrgX1 antag	RGS4 pot
CCOc1ccc(C2=C/C(=C/c3cccnc3)C(=O)O2)cc1	27.6	n	n	n	n
CSc1nc(SCC(=O)NCc2ccco2)c2c3c(sc2n1)CN(C)CC3	n	n	n	n	n
O=C(NCc1ccc2c(c1)OCO2)c1ccc2c(c1)S(=O)(=O)c1ccccc1C2=O	n	n	n	n	n
C=CCC(C)(NCc1ccccc1)c1ccc(C)cc1 (configuration not stated)	7.55	n	n	n	n
Cc1ccc(NC(=O)Nc2cccc([N+](=O)[O-])c2)cc1F	n	n	n	-6.1	n
CN1CCN(/N=C/c2ccc(-c3ccc([N+](=O)[O-])cc3Cl)o2)CC1	n	n	n	-4.6	n

Screening results from PubChem.
